Compound activity deposited in PubChem BioAssay by Johns Hopkins Ion Channel Center.
The list is not random: actives were taken first. Their share in the collection is about 3.7%.
Kir21 block: blocks the mouse Kir2.1 inward-rectifier potassium channel; B-score at 10 µM; P35561; actives 0.85% (n = 310,000); AID 1672; HEK293-Kir2.1, FluxOR thallium flux fluorescence; stronger effect = lower value;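 active means fluorescence ratio B-score at or below minus 3 SD of library scores, with starting-brightness B-score within 2 SD, cut at about -4.2 in these data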;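 further: channel flux triggered by added potassium and thallium sulfate stimulus; B-score of peak minus minimum fluorescence over baseline after thallium stimulus; more negative B-score means stronger Kir2.1 block with less thallium influx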
KCNK3 block: human KCNK3 channel inhibition, primary screen; O14649; CHO-KCNK3 thallium flux, FluxOR fluorescence; stronger effect = lower value; actives 0.84% (n = 340,000); AID 602410; B-score at 10 µM;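 active means B-score under library mean minus 4 SD, starting fluorescence ratio at most library mean plus 5 SD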;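 further: more negative B-score means stronger inhibition of thallium flux through KCNK3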
Target sequence (O14649 whole entry, looked up): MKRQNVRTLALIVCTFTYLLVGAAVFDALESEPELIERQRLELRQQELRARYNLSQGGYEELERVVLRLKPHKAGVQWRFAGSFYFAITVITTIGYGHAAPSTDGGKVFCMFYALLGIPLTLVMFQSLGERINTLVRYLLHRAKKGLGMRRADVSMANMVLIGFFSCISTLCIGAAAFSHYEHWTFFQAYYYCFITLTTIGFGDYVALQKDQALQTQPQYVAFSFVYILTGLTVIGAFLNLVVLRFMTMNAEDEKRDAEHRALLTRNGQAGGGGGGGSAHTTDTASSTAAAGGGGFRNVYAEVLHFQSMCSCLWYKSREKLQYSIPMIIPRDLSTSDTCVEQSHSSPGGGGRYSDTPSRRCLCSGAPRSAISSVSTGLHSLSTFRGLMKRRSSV
KCNQ1 act: potentiators or activators of human KCNQ1 potassium channel; AID 2648; CHO-K1 KCNQ1, thallium flux FluxOR fluorescence; stronger effect = higher value; B-score at 10 µM; P51787; actives 0.35% (n = 310,000);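 active means fluorescence ratio B-score, a plate-corrected score, at least three library SD, with initial intensity B-score within 5 SD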
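Assay system: stable KCNQ1 CHO-K1 line; medium: assay buffer, equal DMSO in all wells; timing: 90 min dye loading and 20 min compound exposure, both at room temperature; technique: kinetic FluxOR thallium fluorescence, 10-s 1-Hz baseline, 110-s post-stimulus read; read-out basis: B score of baseline-normalized fluorescence ratio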
hERG protect: shields human hERG channel from block by proarrhythmic agents | CHO-hERG, FluxOR thallium flux, dofetilide IC70 present | activation (rescue from dofetilide block), less the hit threshold, % at 10 µM | actives 0.51% (n = 310,000) | AID 1511;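 active means activation above the mean of controls blocked by dofetilide plus 5 SD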;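 further: thallium influx through hERG after potassium depolarization seen as dye fluorescence rise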
KCNK9 block: human KCNK9 channel inhibition | Q9NPC2 | HEK293 KCNK9, FluxOR thallium flux fluorescence; stronger effect = lower value | B-score at 10 µM | actives 1.2% (n = 310,000);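 active means ratio B-score over 3 SD below the library mean, with starting fluorescence within 5 SD of its mean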;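 further: negative B-score means less thallium flux so channel inhibition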
Target sequence (Q9NPC2 whole entry, looked up): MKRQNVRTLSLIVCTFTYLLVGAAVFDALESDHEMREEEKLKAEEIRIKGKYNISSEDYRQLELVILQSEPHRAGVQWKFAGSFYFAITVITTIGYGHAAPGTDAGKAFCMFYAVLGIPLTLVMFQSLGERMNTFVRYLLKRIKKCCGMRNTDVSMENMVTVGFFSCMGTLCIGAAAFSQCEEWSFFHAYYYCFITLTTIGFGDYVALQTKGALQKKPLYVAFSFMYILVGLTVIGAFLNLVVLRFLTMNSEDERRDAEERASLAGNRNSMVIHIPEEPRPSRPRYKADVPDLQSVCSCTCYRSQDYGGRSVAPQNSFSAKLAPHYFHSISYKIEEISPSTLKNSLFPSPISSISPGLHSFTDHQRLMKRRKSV
KCNQ1 inh: human KCNQ1 channel inhibition; AID 2642; CHO-K1 KCNQ1, FluxOR thallium flux fluorescence; stronger effect = higher value; B-score at 10 µM; actives 1.3% (n = 310,000); P51787;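 active means compounds whose thallium flux B-score, printed positive for inhibition, exceeds three library SD while starting fluorescence stays within three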;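 further: channel opened by potassium depolarization with thallium stimulus after 20 min compound exposure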
KCNQ1 inh valid: confirmation of human KCNQ1 potassium channel inhibitors. KCNQ1 cell line, FluxOR thallium flux fluorescence. actives 93% (n = 1,600). inhibition, % at 10 µM. shares compounds with KCNQ1 inh;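 active means primary screen active, with duplicate mean exceeding buffer control mean plus 3 SD of buffer wells, cut at about 28% in these data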
CHO KCNQ1 ctr: KCNQ1 inhibitor counter-screen hit in parental CHO cells. fluorescence ratio (Tl flux) at 10 µM. actives 21% (n = 1,600). shares compounds with KCNQ1 inh. parental CHO-K1, FluxOR thallium flux fluorescence ratio; stronger effect = lower value; zero means no signal rise above baseline;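 active means mean of duplicate thallium-flux fluorescence ratios in parental host cells more than 5 SD below the buffer control mean, cut at about 0.38 in these data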;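 further: ratio is peak minus minimum fluorescence divided by baseline fluorescence; actives read low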
KCNQ1 ephys val: blocks human KCNQ1 current in automated patch clamp | calls only at 10 µM | AID 624120 | shares compounds with KCNQ1 inh | KCNQ1-CHO cells | actives 20% (n = 490);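 active means KCNQ1 current drop exceeding 3 SD of negative control wells, seen in both duplicate runs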;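 further: steady state current during a 2 s step from -80 to +40 mV; negative values mean current inhibition and positive values mean potentiation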
KCNQ2 inh: rat KCNQ2 inhibition in KCNQ1 inhibitor specificity screen; KCNQ2 cells, FluxOR thallium flux fluorescence; actives 71% (n = 1,600); shares compounds with KCNQ1 inh; AID 651746; inhibition, % at 10 µM;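 active means mean percent inhibition of the KCNQ2 thallium signal more than 5 SD above the buffer-only control wells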;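 further: KCNQ2 expressed in CHO cells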
KCNQ1-KCNE1 inh: human KCNQ1/KCNE1 inhibition in KCNQ1 specificity screen | actives 77% (n = 1,600) | AID 652147 | shares compounds with KCNQ1 inh | KCNQ1/KCNE1 cells, FluxOR thallium flux fluorescence | inhibition, % at 10 µM;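 active means mean percent inhibition of duplicate wells above the buffer-only control mean plus 3 SD of those controls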
Each line names hits and unclear results; the compound was inactive in the other large screens (follow-up assays come after a bar, where shown).

O=c1c2c(nc3n1CCCCC3)-c1ccccc1CC21CCCC1	KCNQ1 inh 8 | KCNQ1 inh valid 122.0 | CHO KCNQ1 ctr inactive | KCNQ1 ephys val inactive | KCNQ2 inh 115.3% | KCNQ1-KCNE1 inh 150.5%
COCCn1c(SCC(=O)N2CCC(C)CC2)nc2c(c1=O)SCC2	none
Cc1cc2c(NC(=O)Nc3ccc(C(C)(C)C)cc3)cccc2nn1	KCNQ1 inh 7 | KCNQ1 inh valid 118 | CHO KCNQ1 ctr inactive | KCNQ1 ephys val inactive | KCNQ2 inh 81% | KCNQ1-KCNE1 inh 68%
Cc1ccc(SCCNS(=O)(=O)c2ccc(F)cc2)cc1	KCNQ1 inh 7 | KCNQ1 inh valid 47 | CHO KCNQ1 ctr inactive | KCNQ2 inh 62% | KCNQ1-KCNE1 inh 50%
Cc1ccc(C)c(S(=O)(=O)NCCCc2ccccc2)c1	KCNQ1 inh 7 | KCNQ1 inh valid 98.0 | CHO KCNQ1 ctr inactive | KCNQ1 ephys val inactive | KCNQ2 inh inactive | KCNQ1-KCNE1 inh inactive
COc1cc(OC)c(/C=N/N2CCN(c3ccccc3OC)CC2)c(OC)c1	none
Cc1ccccc1NC(=O)c1ccc(Cn2cc([N+](=O)[O-])cn2)o1	none
Cc1nc(-c2cccc(NC(=O)C(C)Oc3ccccc3)c2)cs1 (stereo not drawn)	none
Cc1sc(NC(=O)CSc2ncn(-c3ccccc3)n2)nc1-c1ccccc1	KCNQ1 inh 6 | KCNQ1 inh valid 32 | CHO KCNQ1 ctr inactive | KCNQ2 inh 77% | KCNQ1-KCNE1 inh inactive
CC1CCC(=C(C#N)C(=O)Nc2cccc(Cl)c2)CC1 (stereo not drawn)	KCNQ1 inh 15 | KCNQ1 inh valid 96 | CHO KCNQ1 ctr inactive | KCNQ1 ephys val active | KCNQ2 inh 94% | KCNQ1-KCNE1 inh 82%
c1ccc(CCNc2ncnc3ccccc23)cc1	KCNQ1 inh 8 | KCNQ1 inh valid 139 | CHO KCNQ1 ctr inactive | KCNQ1 ephys val inactive | KCNQ2 inh 84% | KCNQ1-KCNE1 inh 110%
c1ccc(CN2CCC(N3CCN(Cc4ccc5c(c4)OCO5)CC3)CC2)cc1	none
CC(C)NC(=O)CC(c1ccccc1)c1cc(Br)ccc1O (stereo not drawn)	none
CC(C)c1cc(C(=O)N2CCN(C(c3ccccc3)c3ccccc3)CC2)no1	KCNK9 block -7.9, KCNQ1 inh 7 | KCNQ1 inh valid 108 | CHO KCNQ1 ctr inactive | KCNQ1 ephys val inactive | KCNQ2 inh 103% | KCNQ1-KCNE1 inh 110%
CCOC(=O)C1=C(C)N=c2s/c(=C\c3ccc(O)c([N+](=O)[O-])c3)c(=O)n2C1c1ccccc1OC (stereo not drawn)	KCNQ1 inh 18 | KCNQ1 inh valid 143.5 | CHO KCNQ1 ctr 0.301 | KCNQ2 inh 109.0% | KCNQ1-KCNE1 inh active
CN(Cc1ccc(F)cc1)C(=O)c1cccc(S(=O)(=O)N2CCN(c3ccccc3)CC2)c1	KCNQ1 inh 7 | KCNQ1 inh valid 76 | CHO KCNQ1 ctr inactive | KCNQ2 inh 70% | KCNQ1-KCNE1 inh inactive
COc1cc(NC(=S)N2CCN(CCO)CC2)cc(OC)c1	none
O=C(Cn1cnc2ccccc2c1=O)N1CCN(c2ccccc2)CC1	KCNQ1 inh 7 | KCNQ1 inh valid inactive | CHO KCNQ1 ctr inactive | KCNQ2 inh inactive | KCNQ1-KCNE1 inh inactive
O=C(c1ccc2c(c1)OCO2)N(Cc1ccco1)C1(C(=O)NC2CCCCC2)CCCCC1	KCNQ1 inh 6 | KCNQ1 inh valid 80 | CHO KCNQ1 ctr 0.36 | KCNQ2 inh 89% | KCNQ1-KCNE1 inh 78%
O=C1c2ccccc2CC1(Cc1ccccc1)Cc1ccccc1	KCNQ1 inh 9 | KCNQ1 inh valid 124 | CHO KCNQ1 ctr 0.33 | KCNQ2 inh 114% | KCNQ1-KCNE1 inh 164%
O=C(Nc1ccc(Br)cc1)c1cccc(S(=O)(=O)Nc2cnc3ccccc3c2)c1	KCNQ1 inh 6 | KCNQ1 inh valid 139.0 | CHO KCNQ1 ctr inactive | KCNQ2 inh inactive | KCNQ1-KCNE1 inh 58.5%
CNCCCOc1ccc(C)cc1Br	none
C(=C\c1ccccc1)/CN1CCN(c2ncnc3c2oc2ccccc23)CC1	KCNK3 block -12.8, KCNQ1 inh 7 | KCNQ1 inh valid 149.5 | CHO KCNQ1 ctr 0.312 | KCNQ2 inh 135.0% | KCNQ1-KCNE1 inh 178.5%
Cc1ccccc1OCC(O)CN(Cc1ccccc1O)C1CCCCC1 (stereo not drawn)	KCNQ1 inh 12 | KCNQ1 inh valid 90 | CHO KCNQ1 ctr inactive | KCNQ1 ephys val active | KCNQ2 inh 120% | KCNQ1-KCNE1 inh 140%
Clc1cccc(Cl)c1/C=C/c1nc2ccccc2[nH]1	KCNK3 block -8.8, KCNQ1 inh 14 | KCNQ1 inh valid 121 | CHO KCNQ1 ctr inactive | KCNQ2 inh 93% | KCNQ1-KCNE1 inh 130%
N#Cc1ccc(NC(=S)Nc2ccccc2)cc1	KCNQ1 inh 7 | KCNQ1 inh valid inactive | CHO KCNQ1 ctr inactive | KCNQ2 inh inactive | KCNQ1-KCNE1 inh 56%
CN(CC(=O)Nc1ncn[nH]1)S(=O)(=O)c1cc(Cl)ccc1Cl	none
CCN1/C(=C/c2ccc3cc(C)ccc3[n+]2CC)Sc2ccccc21	KCNQ1 inh 17 | KCNQ1 inh valid active | CHO KCNQ1 ctr 0.035 | KCNQ2 inh inactive | KCNQ1-KCNE1 inh inactive
CC(C)c1noc2ncc(C(=O)c3cc(Cl)cc(Cl)c3O)cc12	KCNQ1 inh 6 | KCNQ1 inh valid 52.0 | CHO KCNQ1 ctr inactive | KCNQ2 inh inactive | KCNQ1-KCNE1 inh inactive
O=C(N=C1SC2CS(=O)(=O)CC2N1CCc1ccccc1)C1CCCCC1 (stereo not drawn)	none
Cc1noc(C)c1C(=O)OCC(=O)NC1CCCCC1C (stereo not drawn)	none (no result: Kir21 block, KCNQ1 act, hERG protect, KCNK9 block, KCNQ1 inh)
COc1cccc(NC(=S)N2CCN(C)CC2)c1	none
